Source: ChEMBL document CHEMBL1147003, “Anti-Plasmodium activity of imidazole-dioxolane compounds” (Bioorg Med Chem Lett, 2006)

Experiments:
CHO [1] = test: Selectivity index as IC50 CHO/IC50 Plasmodium falciparum; assay type: functional
Plasmodium falciparum = test: Antimalarial activity against Plasmodium falciparum; assay type: functional, organism-based
In short: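 pLDH read-out of P. falciparum growth. Compounds in DMSO (10 mg/mL) serially diluted twofold in duplicate. Non-synchronous culture added at 5% hematocrit, 2% parasitemia. Incubated 72 h at 37 °C under 95% N2/3% CO2/2% O2. Sample of resuspended wells mixed with pLDH assay mixture, absorbance at 540 nm after 1 h. IC50 from non-linear regression, mean ± SD of four independent assays.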

CHO [2] = test: Cytotoxicity against CHO cell line; assay type: functional, cell-based, Cricetulus griseus
In short: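 CHO cells in RPMI-1640 with 10% FBS, 25 mM HEPES and gentamicin, grown to 50% confluency before compounds added in DMSO. Viability after 24 h by MTT (1 mg/mL), 30 min further incubation, medium removed, DMSO added, absorbance at 540 nm. Run in quadruplicate. IC50 by non-linear regression.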

IC50 (Plasmodium falciparum; Plasmodium falciparum) [µM] | IC50 (Plasmodium falciparum) [µM] | Compound | Ratio IC50 (CHO [1]) | IC50 (CHO [2]; Cricetulus griseus, CHO) [µM] | IC50 (CHO [2]; cho) [µM]
2.8 | – | Cc1ccc(S(=O)(=O)OC[C@H]2CO[C@](CCc3ccc(Cl)cc3)(Cn3ccnc3)O2)cc1 | 4.6 | 13 | –
0.06 | – | Oc1ccc(SC[C@@H]2CO[C@@](CCc3ccc(Cl)cc3)(Cn3ccnc3)O2)cc1 | 181.6 | 10.9 | –
2.1 | – | CSC[C@@H]1CO[C@@](CCc2ccc(Cl)cc2)(Cn2ccnc2)O1.Cl | 4.7 | 9.3 | –
3 | – | Cl.Nc1ccc(SC[C@H]2CO[C@](CCc3ccc(Cl)cc3)(Cn3ccnc3)O2)cc1 | 84.7 | 254 | –
9 | – | Cl.OC[C@@H]1CO[C@@](CCc2ccc(Cl)cc2)(Cn2ccnc2)O1 | 25.2 | 227 | –
18 | – | C[C@H]1CO[C@](CCc2ccc(Cl)cc2)(Cn2ccnc2)O1.Cl | 4.6 | 82 | –
– | 1.2 | Cc1ccc(S(=O)(=O)OC[C@@H]2CO[C@](CCc3ccc(Cl)cc3)(Cn3ccnc3)O2)cc1 | 3.2 | – | 3.8
0.3 | – | Cl.Cl.Nc1cccc(SC[C@@H]2CO[C@](CCc3ccc(Cl)cc3)(Cn3ccnc3)O2)c1 | 60 | 18 | –
2.3 | – | Cl.Clc1ccc(CCC2(Cn3ccnc3)SCCS2)cc1 | 10.9 | 25 | –
0.8 | – | COc1ccc(OC[C@@H]2CO[C@](CCc3ccc(Cl)cc3)(Cn3ccnc3)O2)cc1.Cl | 18.8 | 15 | –
2.5 | – | Cl.Nc1cccc(SC[C@H]2CO[C@](CCc3ccc(Cl)cc3)(Cn3ccnc3)O2)c1 | 3.7 | 9.2 | –
1.2 | – | Cl.Clc1ccc(CC[C@]2(Cn3ccnc3)OC[C@@H](CSc3ccc4ccccc4c3)O2)cc1 | 7.5 | 9 | –
70 | – | Cl.OC(CCc1ccc(Cl)cc1)Cn1ccnc1 (stereo unspecified) | 4.5 | 314 | –
0.8 | – | Cl.Cl.Nc1ccc(SC[C@@H]2CO[C@](CCc3ccc(Cl)cc3)(Cn3ccnc3)O2)cc1 [AZALANSTAT DIHYDROCHLORIDE] | 16.3 | 13 | –
3.3 | – | Cl.Clc1ccc(CC[C@@]2(Cn3ccnc3)OC[C@@H](CSc3ccccc3)O2)cc1 | 2.1 | 7 | –
4.1 | – | C[C@H]1CO[C@@](CCc2ccc(Cl)cc2)(Cn2ccnc2)O1.Cl | 9.5 | 39 | –
0.8 | – | Cl.Fc1ccc(COC(CCc2ccc(Cl)cc2)Cn2ccnc2)cc1 (stereo unspecified) | 6.6 | 5.3 | –
8.3 | – | CCC(COC(C)=O)n1ccnc1 (stereo unspecified) | 222.7 | 1850 | –
23 | – | C[C@@H]1CO[C@](CCc2ccc(Cl)cc2)(Cn2ccnc2)O1.Cl | 4.4 | 102 | –
2.5 | – | Cl.Clc1ccc(CC[C@@]2(Cn3ccnc3)OC[C@@H](CSc3ccc(Cl)cc3)O2)cc1 | 1.3 | 3.3 | –
0.34 | – | C[C@@H]1CO[C@@](CCc2ccccc2)(Cn2ccnc2)O1.Cl | 2226.7 | 668 | –

IC50 (Plasmodium falciparum; Plasmodium falciparum) [µM] | IC50 (Plasmodium falciparum) [µM] | Compound | Ratio IC50 (CHO [1]) | IC50 (CHO [2]; Cricetulus griseus, CHO) [µM] | IC50 (CHO [2]; cho) [µM]
1.9 | – | Cc1ccc(S(=O)(=O)OC[C@H]2CO[C@@](CCc3ccc(Cl)cc3)(Cn3ccnc3)O2)cc1 | 3 | 5.7 | –
2.9 | – | Cc1ccc(S(=O)(=O)OC[C@@H]2CO[C@@](CCc3ccc(Cl)cc3)(Cn3ccnc3)O2)cc1 | 2.8 | 8 | –
1.2 | – | Cl.Cl.Nc1cccc(SC[C@H]2CO[C@@](CCc3ccc(Cl)cc3)(Cn3ccnc3)O2)c1 | 7.5 | 9 | –
3.9 | – | Cl.Cl.Nc1ccccc1SC[C@@H]1CO[C@@](CCc2ccc(Cl)cc2)(Cn2ccnc2)O1 | 4.1 | 16 | –
– | 0.67 | Cc1ccc(S(=O)(=O)OC[C@@H]2CO[C@](CCc3ccc(Cl)cc3)(Cn3ccnc3)O2)cc1.Cl | 10.4 | – | 7
1.3 | – | Cl.Cl.Nc1ccc(OC[C@@H]2CO[C@@](CCc3ccc(Cl)cc3)(Cn3ccnc3)O2)cc1 | 10.8 | 14 | –
0.9 | – | Cl.Clc1ccc(CC[C@@]2(Cn3ccnc3)OC[C@@H](CSc3ccc(Br)cc3)O2)cc1 | 13.3 | 12 | –
3.5 | – | COc1ccc(SC[C@@H]2CO[C@@](CCc3ccc(Cl)cc3)(Cn3ccnc3)O2)cc1.Cl | 1.1 | 3.7 | –
38 | – | COc1ccc(CCC(O)Cn2ccnc2)cc1.Cl (stereo unspecified) | 3.1 | 116 | –
3.3 | – | Cl.Nc1ccccc1SC[C@H]1CO[C@](CCc2ccc(Cl)cc2)(Cn2ccnc2)O1 | 2 | 6.6 | –
2 | – | Cl.Nc1cccc(SC[C@@H]2CO[C@@](CCc3ccc(Cl)cc3)(Cn3ccnc3)O2)c1 | 5 | 10 | –
7 | – | C[C@@H]1CO[C@@](CCc2ccc(Cl)cc2)(Cn2ccnc2)O1.Cl | 7.3 | 51 | –
20 | – | Cl.FC[C@@H]1CO[C@@](CCc2ccc(Cl)cc2)(Cn2ccnc2)O1 | 1.2 | 24 | –
2.7 | – | Cl.Cl.Nc1ccc(SC[C@H]2CO[C@@](CCc3ccc(Cl)cc3)(Cn3ccnc3)O2)cc1 | 2.2 | 6 | –
2.3 | – | Cl.Cl.Nc1ccccc1SC[C@H]1CO[C@@](CCc2ccc(Cl)cc2)(Cn2ccnc2)O1 | 4.8 | 11 | –
25 | – | Cl.O=C(CCc1ccc(Cl)cc1)Cn1ccnc1 | 6.7 | 168 | –
0.6 | – | Cl.Cl.Nc1ccccc1SC[C@@H]1CO[C@](CCc2ccc(Cl)cc2)(Cn2ccnc2)O1 | 10 | 6 | –
1.3 | – | Cl.Nc1ccc(SC[C@@H]2CO[C@@](CCc3ccc(Cl)cc3)(Cn3ccnc3)O2)cc1 | 287.7 | 374 | –
1.1 | – | Cl.Oc1ccc(OC[C@@H]2CO[C@@](CCc3ccc(Cl)cc3)(Cn3ccnc3)O2)cc1 | 0.8 | 0.9 | –
4.9 | – | Cl.Cl.Clc1ccc(CC[C@@]2(Cn3ccnc3)OC[C@@H](CSc3ccncc3)O2)cc1 | 5.5 | 27 | –

Compound | IC50 (Plasmodium falciparum; Plasmodium falciparum) [µM] | IC50 (Plasmodium falciparum) [µM] | Ratio IC50 (CHO [1]) | IC50 (CHO [2]; Cricetulus griseus, CHO) [µM] | IC50 (CHO [2]; cho) [µM]
Cl.Clc1ccc(CCC2(Cn3ccnc3)OCCO2)cc1 | 9 | – | 9.3 | 84 | –
